# Assay results reported in ChEMBL document CHEMBL3739255, “Novel Series of Dihydropyridinone P2X7 Receptor Antagonists” (J Med Chem, 2015).
# pIC50: −log10 of the molar value.
# Columns and labels:
# P2X purinoceptor 7 [1] = biological target: T1, P2X purinoceptor 7 (Homo sapiens, UniProt Q99572); test: Antagonist activity at human P2X7R expressed in BzATP-stimulated human 1321N1 cells incubated for 20 mins followed by BzATP stimulation measured every 1 sec for 60 secs followed by 3 sec intervals for 4 mins by FLIPR Ca2+ assay in presence of ionomycin; type: cell-based
# T1 sequence (Q99572 whole entry): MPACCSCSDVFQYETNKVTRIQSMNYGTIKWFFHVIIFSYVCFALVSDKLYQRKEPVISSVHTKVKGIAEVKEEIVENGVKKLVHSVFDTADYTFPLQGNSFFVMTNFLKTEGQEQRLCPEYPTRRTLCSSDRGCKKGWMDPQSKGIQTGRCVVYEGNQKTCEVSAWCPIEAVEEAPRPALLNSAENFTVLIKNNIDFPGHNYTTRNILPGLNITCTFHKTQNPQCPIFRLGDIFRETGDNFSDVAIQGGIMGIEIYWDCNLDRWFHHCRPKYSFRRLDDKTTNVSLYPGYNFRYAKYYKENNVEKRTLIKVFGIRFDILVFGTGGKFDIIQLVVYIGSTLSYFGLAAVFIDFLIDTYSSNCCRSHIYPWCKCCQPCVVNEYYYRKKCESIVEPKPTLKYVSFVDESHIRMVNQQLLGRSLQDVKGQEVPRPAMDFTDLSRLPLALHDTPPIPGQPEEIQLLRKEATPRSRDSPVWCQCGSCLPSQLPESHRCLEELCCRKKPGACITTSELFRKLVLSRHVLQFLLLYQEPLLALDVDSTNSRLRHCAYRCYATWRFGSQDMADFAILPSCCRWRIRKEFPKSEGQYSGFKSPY
# Procedure, shortened: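 1321N1 cells stably expressing human P2X7R, stimulated with BzATP; calcium flux read on FLIPR. IC50 is the mean of n ≥ 2 runs, each including a positive control.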
# P2X purinoceptor 7 [2] = biological target: T1, P2X purinoceptor 7; test: Antagonist activity at P2X7R in human whole blood assessed as inhibition of LPS-induced IL-1beta production incubated for 30 mins followed by ATP addition for 30 mins by ELISA assay; type: tissue-based
# Liver microsome [3] = test: Retention time of the compound in rat liver microsomes at 20 uM by LC/UV chromatogram analysis; type: ADME
# Liver microsome [4] = test: Retention time of the compound in human liver microsomes at 20 uM by LC/UV chromatogram analysis; type: ADME
# Salmonella typhimurium = test: Genotoxicity in Salmonella typhimurium by Ames test; type: toxicity, organism-based; details: salmonella enterica subsp. enterica serovar typhimurium
# [5] = Intrinsic clearance in rat liver microsomes assessed per mg of protein at 1 uM after 1 hr by LC/MS/MS analysis; type: ADME; details: read-out: CLH
# [6] = Intrinsic clearance in human liver microsomes assessed per mg of protein at 1 uM after 1 hr by LC/MS/MS analysis; type: ADME; details: read-out: CLH
# [7] = Drug level in solid phase treated with (4S)-N-[4-Chloro-5-(2-hydroxyethoxy)-2-methyl-phenyl]-4-(4-fluorophenyl)-2-oxo-3,4-dihydro-1H-pyridine-5-carboxamide after 1 month; type: physicochemical; details: 730.5 h
# Liver microsome [8] = test: Metabolic stability in rat liver microsomes assessed as GSH adduct formation at 20 uM preincubated for 5 mins followed by NADPH addition measured after 60 mins by LC/MS/MS analysis; type: ADME; details: 1 h
# Procedure, shortened: (§1)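 Liver microsomes (human or rat) incubated with compound and glutathione. The GSH adduct is quantified by UV chromatography as % relative peak area versus the summed areas of GSH adduct, other metabolites and parent compound.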
# Liver microsome [9] = test: Metabolic stability in human liver microsomes assessed as GSH adduct formation at 20 uM preincubated for 5 mins followed by NADPH addition measured after 60 mins by LC/MS/MS analysis; type: ADME; details: 1 h; procedure, shortened: as §1
# [10] = Oral bioavailability in rat at 2 mg/kg administered as single dose; type: ADME, organism-based; details: in vivo
# Procedure, shortened: (§2)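 Rats given a single dose, iv 0.5 mg/kg or po 2 mg/kg, with n ≥ 2 per time point. Bioavailability is derived from the po and iv exposures. Vdss is reported in L/kg.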
# Cytochrome P450 2D6 = Cytochrome P450 2D6 (Homo sapiens, UniProt P10635); test: Inhibition of human CYP2D6 by fluorescence assay; type: ADME
# Procedure, shortened: (§3)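 IC50 values for CYP3A4, CYP2D6 and CYP2C9 from a fluorescence-based inhibition assay; average of n ≥ 2.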
# Cytochrome P450 2C9 = Cytochrome P450 2C9 (Homo sapiens, UniProt P11712); test: Inhibition of human CYP2C9 by fluorescence assay; type: ADME; procedure, shortened: as §3
# Rattus norvegicus = test: Dose normalized AUC in rat at 2 mg/kg, po administered as single dose; type: ADME, organism-based; details: in vivo
# Procedure, shortened: (§4)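 Single-dose rat PK: iv at 0.5 mg/kg and po at 2 mg/kg. n ≥ 2 animals per time point. Oral AUC normalized to dose; clearance, Vdss and half-life taken from the iv arm.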
# [11] = Solubility of compound by lyophilization solubility assay; type: physicochemical
# [12] = Half life in rat at 0.5 mg/kg, iv administered as single dose; type: ADME, organism-based; details: in vivo; procedure, shortened: as §4
# [13] = Clearance in rat at 0.5 mg/kg, iv administered as single dose; type: ADME, organism-based; details: in vivo; procedure, shortened: as §4
# [14] = Volume of distribution at steady state in rat at 2 mg/kg, po and 0.5 mg/kg, iv administered as single dose; type: ADME, organism-based; details: in vivo, read-out: Vdss; procedure, shortened: as §2
# Liver microsome [15] = test: Drug metabolism in human liver microsomes assessed as GSH adduct UV peak area at 20 uM preincubated for 5 mins followed by NADPH addition measured after 60 mins by LC/MS/MS analysis relative to total area of GSH adduct, other metabolites, parent compound; type: ADME; details: 1 h
# Cytochrome P450 3A4 = Cytochrome P450 3A4 (Homo sapiens, UniProt P08684); test: Inhibition of human CYP3A4 by fluorescence assay; type: ADME; procedure, shortened: as §3
# [16] = Drug degradation in human plasma at 10 uM after 4 hrs by LC/MS/MS analysis; type: ADME, cell-free; details: read-out: Drug degradation
# Liver microsome [17] = test: Drug metabolism in rat liver microsomes assessed as GSH adduct UV peak area at 20 uM preincubated for 5 mins followed by NADPH addition measured after 60 mins by LC/MS/MS analysis relative to total area of GSH adduct, other metabolites, parent compound; type: ADME; details: 1 h
# Chain of Cytochrome P450 2D6 (P10635 whole entry): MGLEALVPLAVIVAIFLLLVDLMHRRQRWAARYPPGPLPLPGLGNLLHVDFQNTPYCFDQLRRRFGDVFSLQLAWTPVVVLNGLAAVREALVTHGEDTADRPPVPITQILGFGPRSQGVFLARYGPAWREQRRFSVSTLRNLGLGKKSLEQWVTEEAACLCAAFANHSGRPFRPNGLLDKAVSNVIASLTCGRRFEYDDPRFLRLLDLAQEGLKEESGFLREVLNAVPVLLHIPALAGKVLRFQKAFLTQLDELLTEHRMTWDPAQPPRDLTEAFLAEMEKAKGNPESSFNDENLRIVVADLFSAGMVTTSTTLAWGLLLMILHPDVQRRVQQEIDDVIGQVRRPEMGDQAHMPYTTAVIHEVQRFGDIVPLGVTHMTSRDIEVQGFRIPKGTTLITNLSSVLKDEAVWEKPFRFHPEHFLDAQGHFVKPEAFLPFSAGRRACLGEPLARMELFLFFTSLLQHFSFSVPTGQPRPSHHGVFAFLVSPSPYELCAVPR
# Chain of Cytochrome P450 3A4 (P08684 whole entry): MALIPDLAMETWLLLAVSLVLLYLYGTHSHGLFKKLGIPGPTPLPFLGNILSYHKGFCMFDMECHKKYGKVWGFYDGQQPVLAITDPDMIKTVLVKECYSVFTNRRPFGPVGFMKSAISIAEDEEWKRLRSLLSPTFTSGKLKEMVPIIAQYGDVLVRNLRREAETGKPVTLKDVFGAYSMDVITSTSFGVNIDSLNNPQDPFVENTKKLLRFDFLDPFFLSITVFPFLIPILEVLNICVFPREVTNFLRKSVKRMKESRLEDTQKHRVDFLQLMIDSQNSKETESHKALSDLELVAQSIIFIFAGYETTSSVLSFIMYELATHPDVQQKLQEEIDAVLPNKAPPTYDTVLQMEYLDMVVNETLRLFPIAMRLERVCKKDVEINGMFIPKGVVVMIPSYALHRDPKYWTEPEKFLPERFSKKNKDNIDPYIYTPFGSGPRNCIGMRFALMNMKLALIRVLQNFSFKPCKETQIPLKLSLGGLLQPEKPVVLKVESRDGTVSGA
# Chain of Cytochrome P450 2C9 (P11712 whole entry): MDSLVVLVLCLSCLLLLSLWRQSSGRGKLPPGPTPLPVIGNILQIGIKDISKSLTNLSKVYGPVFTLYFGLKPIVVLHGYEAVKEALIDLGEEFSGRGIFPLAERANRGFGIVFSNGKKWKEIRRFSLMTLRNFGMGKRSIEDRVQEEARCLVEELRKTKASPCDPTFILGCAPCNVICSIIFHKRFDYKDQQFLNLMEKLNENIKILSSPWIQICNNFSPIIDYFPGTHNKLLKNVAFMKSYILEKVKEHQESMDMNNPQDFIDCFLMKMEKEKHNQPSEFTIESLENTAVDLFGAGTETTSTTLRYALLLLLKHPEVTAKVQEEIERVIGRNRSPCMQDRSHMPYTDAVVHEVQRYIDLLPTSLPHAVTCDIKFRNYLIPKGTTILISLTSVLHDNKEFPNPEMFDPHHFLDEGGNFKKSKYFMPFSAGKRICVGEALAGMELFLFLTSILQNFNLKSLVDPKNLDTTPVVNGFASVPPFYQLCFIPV
SMILES,pIC50 (P2X purinoceptor 7 [1]),pIC50 (P2X purinoceptor 7 [2]),Activity (Salmonella typhimurium),other results
COc1cc(NC(=O)N2C=CC(=O)C[C@H]2c2ccccc2)c(Br)cc1Cl,7.48,,,
COc1cc(Br)c(NC(=O)C2=CNC(=O)C[C@H]2c2cccc(F)c2)cc1OC,8.05,6.97,,
O=C1C=CN(C(=O)Nc2cc(OCCO)c(Cl)cc2Br)[C@H](c2ccc(F)cc2)C1,7.40,,,
COc1cc(NC(=O)N2C=CC(=O)C[C@H]2c2ccc(F)cc2)c(Br)c(SC[C@H](NC(=O)CC[C@H](N)C(=O)O)C(=O)NCC(=O)O)c1O,,,,Retention_time (Liver microsome [3]): 10.74 min; Retention_time (Liver microsome [4]): 10.74 min
Cc1ccc(-c2ccnn(C)c2=O)cc1NC(=O)C1=CN(C)C(=O)C[C@H]1c1ccc(F)cc1,,8.22,Toxic,
COc1cc(Br)c(NC(=O)N2C=CC(=O)C[C@H]2c2ccc(F)cc2)cc1OC,8.05,,,Retention_time (Liver microsome [3]): 16.58 min; Retention_time (Liver microsome [4]): 16.58 min
COc1cc(C)c(C)c(NC(=O)C2=CNC(=O)C[C@H]2c2ccc(F)cc2)c1,8.05,,,
Cc1cc2cnn(CCO)c2cc1NC(=O)C1=CNC(=O)C[C@H]1c1ccc(F)cc1,7.64,7.33,,
Cc1ccc(-c2ccnn(CCO)c2=O)cc1NC(=O)C1=CN(C)C(=O)C[C@H]1c1ccc(F)cc1,,7.77,Non-toxic,
Cc1ccc(-n2ccccc2=O)cc1NC(=O)C1=CN(C)C(=O)N[C@H]1c1ccc(F)cc1,7.66,7.68,Non-toxic,
CN1C=C(C(=O)Nc2cc(-c3ccn[nH]c3=O)ccc2F)[C@H](c2ccc(F)cc2)CC1=O,7.59,7.57,Non-toxic,
Cc1ccc(-n2ncccc2=O)cc1NC(=O)C1=CN(C)C(=O)C[C@H]1c1ccc(F)cc1,,7.48,Non-toxic,
COc1cc(Br)c(CC(=O)N2C=CC(=O)CC2c2ccccc2)cc1OC (racemic),7.04,,,microsomal CLint at 1 µM [5]: 490 µL/min/mg; microsomal CLint at 1 µM [6]: 153 µL/min/mg
COc1cc(NC(=O)N2C=CC(=O)C[C@H]2c2ccc(F)cc2)c(Br)cc1F,7.49,,,
Cc1cc(Cl)c(OCCO)cc1N,,,Toxic,Drug metabolism [7]: metabolite_detected
Cc1ccc(-c2ccn[nH]c2=O)cc1NC(=O)C1=CN(C)C(=O)C[C@H]1c1ccc(F)cc1,,7.70,Toxic,
O=C1C=CN(C(=O)Nc2ccc3ncccc3c2Br)[C@H](c2ccc(F)cc2)C1,,,,Stability (Liver microsome [8]): Stable; Stability (Liver microsome [9]): Stable
Cc1cc(F)c(-c2ccnn(C)c2=O)cc1NC(=O)C1=CN(C)C(=O)C[C@H]1c1ccc(F)cc1,8.10,7.89,Non-toxic,bioavailability [10]: 64%; pIC50 (Cytochrome P450 2D6): < 4.49; pIC50 (Cytochrome P450 2C9): < 4.49; AUC (Rattus norvegicus): 1121 ng·h/mL; solubility [11]: 322 µg/mL; half-life [12]: 1 h; clearance [13]: 17 mL/min/kg; Vd [14]: 1 L/kg; Stability (Liver microsome [15]): Stable; pIC50 (Cytochrome P450 3A4): < 4.49
COc1cc(I)c(CC(=O)N2C=CC(=O)C[C@H]2c2ccccc2)cc1OC,7.42,,,
COc1cc(NC(=O)N2C=CC(=O)C[C@H]2c2ccc(F)cc2)c(Br)cc1Cl,7.43,,,
COc1cc(C)c(NC(=O)N2C=CC(=O)C[C@H]2c2ccc(F)cc2)cc1OC,7.92,,,microsomal CLint at 1 µM [5]: 25 µL/min/mg; microsomal CLint at 1 µM [6]: 8.2 µL/min/mg
Cc1cc(Cl)c(OCCO)cc1NC(=O)N1C=CC(=O)C[C@H]1c1ccc(F)cc1,8.05,,,"metabolised at 4 h, 10 µM [16]: 50%"
COC[C@H](O)Cn1c(=O)cnn(-c2ccc(C)c(NC(=O)C3=CN(C)C(=O)C[C@H]3c3ccc(F)cc3)c2)c1=O,7.52,7.77,Non-toxic,bioavailability [10]: 20%; pIC50 (Cytochrome P450 2D6): < 4.30; pIC50 (Cytochrome P450 2C9): < 4.30; AUC (Rattus norvegicus): 279 ng·h/mL; solubility [11]: 1020 µg/mL; half-life [12]: 4 h; Stability (Liver microsome [17]): Stable; clearance [13]: 23 mL/min/kg; Vd [14]: 1.2 L/kg; Stability (Liver microsome [15]): Stable; pIC50 (Cytochrome P450 3A4): < 4.30
COc1cc(Br)c(NC(=O)N2C=CC(=O)CC2c2ccccc2)cc1OC (racemic),7.41,,,microsomal CLint at 1 µM [5]: 78 µL/min/mg; microsomal CLint at 1 µM [6]: 22 µL/min/mg
COc1cc(I)c(CC(=O)N2C=CC(=O)C[C@@H]2c2ccccc2)cc1OC,5.42,,,
COc1cc(NC(=O)N2C=CC(=O)C[C@@H]2c2ccccc2)c(Br)cc1Cl,< 5.00,,,
COc1cc(I)c(CC(=O)N2C=CC(=O)CC2c2ccccc2)cc1OC (racemic),6.98,,,microsomal CLint at 1 µM [5]: 548 µL/min/mg; microsomal CLint at 1 µM [6]: 168 µL/min/mg
